{"source": "ChEMBL document CHEMBL1667822", "about": "“Selective antagonists of mouse trace amine-associated receptor 1 (mTAAR1): discovery of EPPTB (RO5212773)” (Bioorg Med Chem Lett, 2011)", "key": {"[1]": {"target": "Galanin receptor type 2 (Homo sapiens) (UniProt O43603)", "sequence (O43603 whole entry)": "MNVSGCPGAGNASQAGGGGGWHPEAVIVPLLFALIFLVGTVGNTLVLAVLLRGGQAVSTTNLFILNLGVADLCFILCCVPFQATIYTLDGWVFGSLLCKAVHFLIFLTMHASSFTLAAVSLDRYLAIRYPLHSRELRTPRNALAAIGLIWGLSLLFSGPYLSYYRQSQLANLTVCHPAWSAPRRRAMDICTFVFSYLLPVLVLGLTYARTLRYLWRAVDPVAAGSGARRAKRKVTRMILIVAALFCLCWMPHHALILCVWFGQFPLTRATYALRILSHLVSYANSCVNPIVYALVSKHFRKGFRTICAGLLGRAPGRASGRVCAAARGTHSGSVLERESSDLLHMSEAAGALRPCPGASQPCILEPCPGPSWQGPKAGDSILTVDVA", "assay": "Displacement of [125I]Galanin from human recombinant GAL2 receptor expressed in CHO cells", "format": "cell-based", "settings": "concentration not given here"}, "[2]": {"target": "5-hydroxytryptamine receptor 2A (Homo sapiens) (UniProt P28223)", "assay": "Displacement of [3H]Ketanserin from human recombinant 5HT2A receptor expressed in HEK293 cells", "format": "cell-based", "settings": "concentration not given here"}, "[3]": {"target": "C-X-C chemokine receptor type 2 (Homo sapiens) (UniProt P25025)", "sequence (P25025 whole entry)": "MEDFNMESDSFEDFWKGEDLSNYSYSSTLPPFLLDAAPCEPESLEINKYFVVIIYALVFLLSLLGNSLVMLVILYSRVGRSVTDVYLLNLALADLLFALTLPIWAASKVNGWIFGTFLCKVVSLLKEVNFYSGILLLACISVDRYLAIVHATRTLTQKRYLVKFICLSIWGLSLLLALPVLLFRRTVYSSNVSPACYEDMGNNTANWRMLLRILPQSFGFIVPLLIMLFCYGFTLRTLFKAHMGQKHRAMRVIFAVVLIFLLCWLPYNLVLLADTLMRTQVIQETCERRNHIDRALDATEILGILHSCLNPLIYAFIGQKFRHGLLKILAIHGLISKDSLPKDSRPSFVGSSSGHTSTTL", "assay": "Displacement of [125I]IL-8 from human recombinant CXCR2 receptor expressed in HEK293 cells", "format": "cell-based", "settings": "concentration not given here"}, "[4]": {"species_on_record": "Rattus norvegicus", "assay": "Inhibition of rat ca2+ channel verapamil site at 10 uM"}, "[5]": {"target": "Adenosine receptor A2a (Homo sapiens) (UniProt P29274)", "sequence (P29274 whole entry)": "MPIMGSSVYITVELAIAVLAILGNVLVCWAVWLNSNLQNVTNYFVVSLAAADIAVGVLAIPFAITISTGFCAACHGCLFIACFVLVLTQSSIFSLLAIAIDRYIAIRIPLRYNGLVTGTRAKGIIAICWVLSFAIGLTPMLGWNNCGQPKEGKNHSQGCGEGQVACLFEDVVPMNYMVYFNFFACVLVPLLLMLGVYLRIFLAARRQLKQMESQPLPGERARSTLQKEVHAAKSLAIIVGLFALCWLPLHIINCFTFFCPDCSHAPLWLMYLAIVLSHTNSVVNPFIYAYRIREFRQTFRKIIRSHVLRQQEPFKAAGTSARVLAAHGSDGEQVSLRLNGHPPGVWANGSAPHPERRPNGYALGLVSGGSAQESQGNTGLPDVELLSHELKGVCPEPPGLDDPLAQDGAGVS", "assay": "Displacement of [3H]CGS21680 from human recombinant A2A receptor expressed in HEK293 cells", "format": "cell-based", "settings": "concentration not given here"}, "[6]": {"target": "5-hydroxytryptamine receptor 1A (Homo sapiens) (UniProt P08908)", "sequence (P08908 whole entry)": "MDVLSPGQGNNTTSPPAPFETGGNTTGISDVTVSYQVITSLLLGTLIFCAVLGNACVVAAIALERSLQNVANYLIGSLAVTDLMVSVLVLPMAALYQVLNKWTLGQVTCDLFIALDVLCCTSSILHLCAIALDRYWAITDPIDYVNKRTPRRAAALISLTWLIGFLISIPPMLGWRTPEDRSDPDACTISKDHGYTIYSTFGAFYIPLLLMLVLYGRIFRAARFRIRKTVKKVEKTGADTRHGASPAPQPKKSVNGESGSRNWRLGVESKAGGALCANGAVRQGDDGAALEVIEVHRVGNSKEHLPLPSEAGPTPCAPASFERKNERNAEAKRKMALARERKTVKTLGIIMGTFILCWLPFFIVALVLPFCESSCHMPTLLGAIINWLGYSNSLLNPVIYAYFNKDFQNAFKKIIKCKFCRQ", "assay": "Displacement of [3H]8-OH-DPAT from human recombinant 5HT1A receptor expressed in HEK293 cells", "format": "cell-based", "settings": "concentration not given here"}, "[7]": {"assay": "Intrinsic clearance in mouse liver microsomes measured per mg of protein", "format": "ADME, Microsome", "summary_of_the_method": "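Intrinsic clearance from in vitro incubation of compound with mouse liver microsomes, expressed per mg microsomal protein.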"}, "[8]": {"target": "Somatostatin receptor (Mus musculus) (UniProt P30935+O08858+P30875+P30873+P49660)", "assay": "Inhibition of mouse somatostatin receptor at 10 uM", "format": "protein assay"}, "[9]": {"target": "C-C chemokine receptor type 1 (Homo sapiens) (UniProt P32246)", "sequence (P32246 whole entry)": "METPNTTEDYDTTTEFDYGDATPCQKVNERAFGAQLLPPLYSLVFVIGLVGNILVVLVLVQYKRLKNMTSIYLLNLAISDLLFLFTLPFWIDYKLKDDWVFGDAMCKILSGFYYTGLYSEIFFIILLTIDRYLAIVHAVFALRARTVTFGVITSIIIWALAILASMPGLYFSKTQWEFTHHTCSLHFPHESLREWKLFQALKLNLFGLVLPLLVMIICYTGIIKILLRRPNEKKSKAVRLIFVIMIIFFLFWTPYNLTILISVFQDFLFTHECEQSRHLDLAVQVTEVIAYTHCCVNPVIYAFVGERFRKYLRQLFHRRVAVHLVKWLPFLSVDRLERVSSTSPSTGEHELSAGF", "assay": "Displacement of [125I]MIP-1a from human recombinant CCR1 receptor expressed in HEK293 cells", "format": "cell-based", "settings": "concentration not given here"}, "[10]": {"target": "T1, Trace amine-associated receptor 1 (Homo sapiens, UniProt Q96RJ0)", "T1 sequence (Q96RJ0 whole entry)": "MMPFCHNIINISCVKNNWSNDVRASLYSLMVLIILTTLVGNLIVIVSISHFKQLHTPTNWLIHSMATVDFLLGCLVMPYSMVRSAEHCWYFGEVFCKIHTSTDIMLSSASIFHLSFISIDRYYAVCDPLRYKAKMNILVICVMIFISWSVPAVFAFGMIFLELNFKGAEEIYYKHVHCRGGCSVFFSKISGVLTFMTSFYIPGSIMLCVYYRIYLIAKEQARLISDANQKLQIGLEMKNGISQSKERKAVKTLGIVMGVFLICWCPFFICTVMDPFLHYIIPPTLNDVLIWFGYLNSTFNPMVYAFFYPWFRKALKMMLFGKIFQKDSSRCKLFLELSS", "assay": "Inhibition of human TAAR1", "summary_of_the_method": "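In vitro cAMP functional assay with antagonism read as reversal of the response to the endogenous agonist beta-PEA. Efficacy was scaled so that 100% equals 0% minimum stimulation. Residual beta-PEA stimulation was taken at the highest test-compound concentration. Values are means of at least two independent experiments, with duplicates typically within a twofold margin.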"}, "[11]": {"species_on_record": "Rattus norvegicus", "assay": "Displacement of [125I]a-dendrotoxin from K+V channel in rat cerebral cortex", "format": "tissue-based", "settings": "concentration not given here"}, "[12]": {"assay": "Ratio of drug level in brain to plasma in mouse at 5 mg/kg, ip", "format": "ADME, organism-based", "set-up": "dose 5 mg/kg, route intraperitoneal", "settings": "read-out: BPR", "summary_of_the_method": "(§1)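 Single-dose pharmacokinetics in mice with parenteral dosing, either 2.5 mg/kg iv or 5 mg/kg ip. Drug levels were measured in plasma, with brain exposure taken as the brain/plasma concentration ratio.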"}, "[13]": {"target": "Trace amine-associated receptor 1 (Rattus norvegicus, UniProt Q923Y9)", "assay": "Antagonist activity at rat TAAR1 assessed as reversal of endogenous beta-PEA effect", "format": "functional", "summary_of_the_method": "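cAMP functional assay in vitro measuring reversal of the effect of endogenous agonist beta-PEA; 100% antagonistic efficacy defined as 0% min% stimulation. Residual stimulation by beta-PEA recorded at the maximum test-compound concentration. Values are the average of at least two independent experiments; duplicates typically within a twofold margin.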"}, "[14]": {"target": "Melanocortin receptor 4 (Homo sapiens) (UniProt P32245)", "assay": "Displacement of [125I]NDP-a-MSH from human recombinant MC4 receptor expressed in CHO cells", "format": "cell-based", "settings": "concentration not given here"}, "[15]": {"target": "Mu-type opioid receptor (Homo sapiens) (UniProt P35372)", "assay": "Displacement of [3H]DAMGO from human recombinant mu opioid receptor expressed in HEK293 cells", "format": "cell-based", "settings": "concentration not given here"}, "[16]": {"target": "Neuropeptide Y receptor type 1 (Homo sapiens) (UniProt P25929)", "sequence (P25929 whole entry)": "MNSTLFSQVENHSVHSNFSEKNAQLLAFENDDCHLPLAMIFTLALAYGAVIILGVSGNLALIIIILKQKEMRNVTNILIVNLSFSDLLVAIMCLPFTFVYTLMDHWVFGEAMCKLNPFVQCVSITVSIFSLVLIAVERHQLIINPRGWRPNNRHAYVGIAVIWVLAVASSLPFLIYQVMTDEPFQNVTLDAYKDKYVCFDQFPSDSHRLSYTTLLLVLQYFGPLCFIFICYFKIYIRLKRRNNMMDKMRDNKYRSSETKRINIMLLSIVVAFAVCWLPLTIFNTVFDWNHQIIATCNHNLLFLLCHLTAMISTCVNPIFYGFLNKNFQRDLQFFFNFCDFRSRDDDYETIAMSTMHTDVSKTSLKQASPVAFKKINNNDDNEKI", "assay": "Displacement of [125I]peptide YY from human recombinant Y1 receptor expressed in […] cell", "settings": "concentration not given here"}, "[17]": {"target": "5-hydroxytryptamine receptor 6 (Homo sapiens) (UniProt P50406)", "assay": "Displacement of [3H]LSD from human recombinant 5HT6 receptor expressed in CHO cells", "format": "cell-based", "settings": "concentration not given here"}, "[18]": {"target": "Neurotensin receptor type 1 (Homo sapiens) (UniProt P30989)", "sequence (P30989 whole entry)": "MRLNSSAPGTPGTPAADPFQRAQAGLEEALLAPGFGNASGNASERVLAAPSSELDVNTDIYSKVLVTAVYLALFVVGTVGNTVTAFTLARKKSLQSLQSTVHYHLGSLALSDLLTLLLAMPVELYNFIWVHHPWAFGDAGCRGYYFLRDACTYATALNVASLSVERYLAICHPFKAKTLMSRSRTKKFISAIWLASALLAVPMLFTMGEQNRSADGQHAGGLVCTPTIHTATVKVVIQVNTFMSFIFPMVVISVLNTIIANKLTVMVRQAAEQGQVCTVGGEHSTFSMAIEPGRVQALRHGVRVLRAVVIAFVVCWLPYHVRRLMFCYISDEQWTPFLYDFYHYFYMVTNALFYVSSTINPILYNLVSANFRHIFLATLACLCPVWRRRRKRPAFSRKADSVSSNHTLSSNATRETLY", "assay": "Displacement of [125I]Tyr3-neurotensin from human recombinant NT1 receptor expressed in H recombinant CHO cells", "format": "cell-based", "settings": "concentration not given here"}, "[19]": {"assay": "Ratio of drug level in brain to plasma in mouse at 2.5 mg/kg, iv", "format": "ADME, organism-based", "set-up": "dose 2.5 mg/kg, route intravenous", "settings": "read-out: BPR", "summary_of_the_method": "as §1"}, "[20]": {"target": "Beta-2 adrenergic receptor (Homo sapiens) (UniProt P07550)", "assay": "Displacement of [3H](-)CGP 12177 from human recombinant beta2 receptor expressed in CHO cells", "format": "cell-based", "settings": "concentration not given here"}, "[21]": {"target": "Cannabinoid receptor 1 (Homo sapiens) (UniProt P21554)", "sequence (P21554 whole entry)": "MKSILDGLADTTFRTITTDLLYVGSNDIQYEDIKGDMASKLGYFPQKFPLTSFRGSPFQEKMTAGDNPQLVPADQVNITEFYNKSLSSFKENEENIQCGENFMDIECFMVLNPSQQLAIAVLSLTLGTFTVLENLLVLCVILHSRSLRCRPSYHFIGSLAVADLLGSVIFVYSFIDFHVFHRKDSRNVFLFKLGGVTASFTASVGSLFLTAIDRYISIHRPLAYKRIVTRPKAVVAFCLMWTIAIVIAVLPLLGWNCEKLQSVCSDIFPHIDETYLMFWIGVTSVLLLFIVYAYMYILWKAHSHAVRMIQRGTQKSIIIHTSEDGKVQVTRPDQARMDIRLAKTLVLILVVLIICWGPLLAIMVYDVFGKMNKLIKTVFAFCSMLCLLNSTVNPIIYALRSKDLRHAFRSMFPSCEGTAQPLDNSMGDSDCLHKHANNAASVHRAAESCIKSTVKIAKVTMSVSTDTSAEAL", "assay": "Inhibition of human cannabinoid CB1 receptor at 10 uM"}, "[22]": {"species_on_record": "Rattus norvegicus", "assay": "Inhibition of rat GABA chloride channel at 10 uM"}, "[23]": {"species_on_record": "Rattus norvegicus", "assay": "Displacement of [3H]batrachotoxinin from sodium channel in rat cerebral cortex", "format": "tissue-based", "settings": "concentration not given here"}, "[24]": {"target": "Thromboxane A2 receptor (Homo sapiens) (UniProt P21731)", "sequence (P21731 whole entry)": "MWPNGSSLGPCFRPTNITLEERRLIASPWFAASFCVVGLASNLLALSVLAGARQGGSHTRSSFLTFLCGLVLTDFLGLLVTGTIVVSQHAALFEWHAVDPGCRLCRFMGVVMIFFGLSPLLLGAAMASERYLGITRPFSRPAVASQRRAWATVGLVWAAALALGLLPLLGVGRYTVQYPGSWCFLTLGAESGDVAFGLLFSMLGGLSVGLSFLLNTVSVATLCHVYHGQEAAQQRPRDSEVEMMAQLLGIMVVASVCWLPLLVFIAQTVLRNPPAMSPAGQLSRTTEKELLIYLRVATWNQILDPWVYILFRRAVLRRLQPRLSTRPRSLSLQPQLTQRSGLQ", "assay": "Displacement of [3H]SQ 29548 from human recombinant TXA2 receptor expressed in HEK293 cells", "format": "cell-based", "settings": "concentration not given here"}, "[25]": {"target": "Sodium-dependent dopamine transporter (Homo sapiens) (UniProt Q01959)", "assay": "Inhibition of human dopamine transporter at 10 uM"}, "[26]": {"target": "monoamine oxidase-B (MAO-B) (Rattus norvegicus, UniProt P19643)", "assay": "Inhibition of rat monoamine oxidase-B at 10 uM"}, "[27]": {"target": "Histamine H1 receptor (Homo sapiens) (UniProt P35367)", "sequence (P35367 whole entry)": "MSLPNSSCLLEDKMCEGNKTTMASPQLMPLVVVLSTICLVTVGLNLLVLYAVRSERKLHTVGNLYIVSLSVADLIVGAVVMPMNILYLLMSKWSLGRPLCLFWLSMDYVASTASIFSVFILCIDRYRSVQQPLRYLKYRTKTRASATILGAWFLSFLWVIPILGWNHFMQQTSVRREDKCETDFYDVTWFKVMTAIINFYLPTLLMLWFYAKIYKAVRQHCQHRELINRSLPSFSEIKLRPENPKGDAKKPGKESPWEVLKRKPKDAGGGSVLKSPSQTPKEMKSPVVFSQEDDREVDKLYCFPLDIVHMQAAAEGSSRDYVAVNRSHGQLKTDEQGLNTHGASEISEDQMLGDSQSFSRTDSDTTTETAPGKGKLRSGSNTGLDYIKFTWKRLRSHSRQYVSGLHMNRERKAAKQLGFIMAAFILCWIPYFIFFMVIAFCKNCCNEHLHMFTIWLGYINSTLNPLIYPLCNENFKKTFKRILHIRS", "assay": "Displacement of [3H]pyrilamine from human recombinant histamine H1 receptor expressed in HEK293 cells", "format": "cell-based", "settings": "concentration not given here"}, "[28]": {"target": "Adrenergic receptor alpha-2 (Rattus norvegicus) (UniProt P22086+P19328+P22909)", "assay": "Displacement of [3H]RX8210 from alpha2 receptor in rat cerebral cortex", "format": "tissue-based", "settings": "concentration not given here"}, "[29]": {"target": "5-hydroxytryptamine receptor 7 (Homo sapiens) (UniProt P34969)", "sequence (P34969 whole entry)": "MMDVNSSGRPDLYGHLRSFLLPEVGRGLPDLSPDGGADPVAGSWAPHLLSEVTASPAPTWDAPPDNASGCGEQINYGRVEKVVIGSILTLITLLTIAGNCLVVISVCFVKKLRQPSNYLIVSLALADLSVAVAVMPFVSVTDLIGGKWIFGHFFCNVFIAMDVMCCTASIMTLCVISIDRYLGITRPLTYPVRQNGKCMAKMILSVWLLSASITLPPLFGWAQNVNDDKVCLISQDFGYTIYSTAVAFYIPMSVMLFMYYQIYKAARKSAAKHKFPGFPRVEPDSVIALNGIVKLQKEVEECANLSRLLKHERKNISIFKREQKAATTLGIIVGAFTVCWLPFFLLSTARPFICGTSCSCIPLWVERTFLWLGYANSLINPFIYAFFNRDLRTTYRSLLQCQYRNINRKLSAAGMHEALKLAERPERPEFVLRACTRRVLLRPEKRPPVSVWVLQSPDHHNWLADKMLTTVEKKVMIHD", "assay": "Displacement of [3H]LSD from human recombinant 5HT7 receptor expressed in CHO cells", "format": "cell-based", "settings": "concentration not given here"}, "[30]": {"assay": "Bioavailability in mouse at 5 mg/kg, ip", "format": "ADME, organism-based", "settings": "in vivo", "summary_of_the_method": "(§2)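 Single-dose pharmacokinetics in mice comparing parenteral routes: intravenous at 2.5 mg/kg and intraperitoneal at 5 mg/kg. Plasma concentrations were followed over time. Bioavailability was derived for the ip route, and Cmax was taken from the ip plasma profile.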"}, "[31]": {"target": "Adrenergic receptor alpha-1 (Rattus norvegicus) (UniProt P15823+P23944+P43140)", "assay": "Displacement of [3H]prazosine from alpha1 receptor in rat cerebral cortex", "format": "tissue-based", "settings": "concentration not given here"}, "[32]": {"assay": "Half life in mouse at 2.5 mg/kg, iv", "format": "ADME, organism-based", "set-up": "dose 2.5 mg/kg, route intravenous", "settings": "in vivo", "summary_of_the_method": "as §2"}, "[33]": {"target": "5-hydroxytryptamine receptor 1B (Rattus norvegicus) (UniProt P28564)", "sequence (P28564 whole entry)": "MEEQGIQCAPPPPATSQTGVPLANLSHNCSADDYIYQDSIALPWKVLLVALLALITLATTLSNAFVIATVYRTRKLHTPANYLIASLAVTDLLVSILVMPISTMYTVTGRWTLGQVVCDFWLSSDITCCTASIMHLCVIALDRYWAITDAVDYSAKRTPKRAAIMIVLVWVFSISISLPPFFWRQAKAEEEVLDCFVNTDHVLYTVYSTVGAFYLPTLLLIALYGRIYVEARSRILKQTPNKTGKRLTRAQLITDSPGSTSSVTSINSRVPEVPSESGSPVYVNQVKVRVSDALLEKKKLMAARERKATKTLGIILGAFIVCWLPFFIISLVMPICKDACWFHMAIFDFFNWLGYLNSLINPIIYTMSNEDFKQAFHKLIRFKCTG", "assay": "Displacement of [125I]CYP from 5HT1B receptor expressed in rat cerebral cortex", "format": "tissue-based", "settings": "concentration not given here"}}, "data": [{"smiles": "CCOc1cccc(NC(=O)c2ccc(N3CCCC3)c(C(F)(F)F)c2)c1", "values": [{"measurement": "inhibition", "setting": "[1]", "value": 13, "unit": "%"}, {"measurement": "inhibition", "setting": "[2]", "value": 21, "unit": "%"}, {"measurement": "inhibition", "setting": "[3]", "value": 2, "unit": "%"}, {"measurement": "inhibition", "setting": "[4]", "value": 16, "unit": "%"}, {"measurement": "inhibition", "setting": "[5]", "value": 13, "unit": "%"}, {"measurement": "inhibition", "setting": "[6]", "value": 4, "unit": "%"}, {"measurement": "clearance", "setting": "[7]", "value": 109, "unit": "µL/min/mg"}, {"measurement": "inhibition", "setting": "[8]", "value": 7, "unit": "%"}, {"measurement": "inhibition", "setting": "[9]", "value": 0, "unit": "%"}, {"measurement": "Ki", "setting": "[10]", "value": "> 5", "unit": "µM"}, {"measurement": "inhibition", "setting": "[11]", "value": -3, "unit": "%"}, {"measurement": "Kp", "setting": "[12]", "value": 0.5}, {"measurement": "IC50", "setting": "[13]", "value": 4.54, "unit": "µM"}, {"measurement": "inhibition", "setting": "[14]", "value": -2, "unit": "%"}, {"measurement": "inhibition", "setting": "[15]", "value": 42, "unit": "%"}, {"measurement": "inhibition", "setting": "[16]", "value": 4, "unit": "%"}, {"measurement": "inhibition", "setting": "[17]", "value": 7, "unit": "%"}, {"measurement": "inhibition", "setting": "[18]", "value": -5, "unit": "%"}, {"measurement": "Kp", "setting": "[19]", "value": 0.5}, {"measurement": "inhibition", "setting": "[20]", "value": 6, "unit": "%"}, {"measurement": "inhibition", "setting": "[21]", "value": 38, "unit": "%"}, {"measurement": "inhibition", "setting": "[22]", "value": 63, "unit": "%"}, {"measurement": "inhibition", "setting": "[23]", "value": 88, "unit": "%"}, {"measurement": "inhibition", "setting": "[24]", "value": 8, "unit": "%"}, {"measurement": "inhibition", "setting": "[25]", "value": 43, "unit": "%"}, {"measurement": "inhibition at 10 µM", "setting": "[26]", "value": 39, "unit": "%"}, {"measurement": "inhibition", "setting": "[27]", "value": 6, "unit": "%"}, {"measurement": "inhibition", "setting": "[28]", "value": 23, "unit": "%"}, {"measurement": "inhibition", "setting": "[29]", "value": 10, "unit": "%"}, {"measurement": "bioavailability", "setting": "[30]", "value": 74, "unit": "%"}, {"measurement": "inhibition", "setting": "[31]", "value": 8, "unit": "%"}, {"measurement": "half-life", "setting": "[32]", "value": 1.9, "unit": "h"}, {"measurement": "inhibition", "setting": "[33]", "value": 53, "unit": "%"}]}]}
